Screening data from PubChem.
Rows were chosen to be rich in hits. Some 1.5% of all compounds tested hit in one or more screens of this group.
CXCR6 block – blocks human CXCR6 beta-arrestin recruitment | AID 602244 | inhibition, % at 20 µM | CHO-K1 PathHunter CXCR6 beta-arrestin, luminescence | O00574 | 0.36% of 360,000 active; in the data active = inhibition above about 34%, passing the limit was not always enough;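 note: antagonist mode with CXCL16 agonist at 10 nM final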
Target sequence (O00574 whole entry, looked up): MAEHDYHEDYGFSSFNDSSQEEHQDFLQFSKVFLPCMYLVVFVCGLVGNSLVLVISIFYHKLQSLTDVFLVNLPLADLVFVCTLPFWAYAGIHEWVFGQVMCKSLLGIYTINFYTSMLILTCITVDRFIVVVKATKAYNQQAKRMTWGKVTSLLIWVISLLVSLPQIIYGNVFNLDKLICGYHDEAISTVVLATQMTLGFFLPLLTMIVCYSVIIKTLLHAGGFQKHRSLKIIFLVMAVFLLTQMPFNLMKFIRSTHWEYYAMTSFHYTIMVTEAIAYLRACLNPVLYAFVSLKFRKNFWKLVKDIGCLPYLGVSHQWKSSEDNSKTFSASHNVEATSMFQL
CCR6 antag – blocks CCL20-driven beta-arrestin recruitment at human CCR6 | P51684 | CHO-K1 CCR6 PathHunter beta-arrestin, luminescence, CCL20-stimulated | inhibition, % at 20 µM | 0.49% of 340,000 active;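 active = compounds whose inhibition of the agonist-driven luminescence signal at 20 µM reaches about 50%, limit read from the data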;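 note: cells stimulated with CCL20 at 14 nM final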
APJ antagonist – APJ receptor antagonism | CHO-K1 APJ beta-arrestin complementation, luminescence | inhibition, % at 20 µM | 0.32% of 330,000 active | AID 2521;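 active = inhibition above about 40% at 20 µM, limit read from the data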;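 note: cells challenged with 10 nM apelin-13 agonist together with compound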
EBI2 block – antagonists of human EBI2 receptor; P32249; EBI2 beta-arrestin recruitment, luminescence, 7a,25-OHC stimulated; 0.81% of 360,000 active; inhibition, % at 5 µM; in the data active = inhibition above about 38%;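 note: enzyme fragment complementation signal reports receptor beta-arrestin coupling in cells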
Target sequence (P32249 whole entry, looked up, the tested form may be a part): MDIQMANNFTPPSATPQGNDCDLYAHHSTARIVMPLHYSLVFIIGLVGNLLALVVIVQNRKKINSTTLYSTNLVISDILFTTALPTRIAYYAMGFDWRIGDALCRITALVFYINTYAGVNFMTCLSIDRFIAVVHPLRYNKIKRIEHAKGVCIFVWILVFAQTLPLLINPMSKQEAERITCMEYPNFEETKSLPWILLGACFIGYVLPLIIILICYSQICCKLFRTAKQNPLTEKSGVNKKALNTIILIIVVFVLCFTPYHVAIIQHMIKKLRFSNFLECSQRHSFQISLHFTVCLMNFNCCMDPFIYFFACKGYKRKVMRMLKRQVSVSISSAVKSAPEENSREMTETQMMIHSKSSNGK
APJ ag – activates the human apelin receptor APJ | P35414 | activation, % at 20 µM | AID 2520 | CHO-K1 APJ PathHunter beta-arrestin, luminescence; 0% DMSO wells, 100% apelin | 0.11% of 330,000 active;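 active = activation more than six SD over the plate average, tested at 20 µM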
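Test system – PathHunter CHO-K1 APJ (AGTRL-1) beta-arrestin reporter cells · Input – 1000 cells/well · Compound – single test compound dose, 20 µM final, 1% DMSO · Times – compound stimulation 90 min at 25 °C, detection 60 min · Technique – beta-gal luminescence · Read-out basis – APJ–arrestin association signal · Control set – negative DMSO alone, positive Apelin-13 at 10 nM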
EBI2 antag conf – confirmation of human EBI2 receptor antagonists; shares compounds with EBI2 block; EBI2 beta-arrestin luminescence, 7a,25-OHC antagonism; inhibition, % at 5 µM; 29% of 2,400 active; AID 651997;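 active = inhibition of at least 50%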
EBI2 agonist – EBI2 agonism counter-screen; shares compounds with EBI2 block; EBI2-expressing cells, agonist mode, luminescence, 60 min; 0% vehicle, 100% 7α,25-dihydroxycholesterol control; activation, % at 5 µM; 2,400 tested, under 10 active;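 active = activation of at least 50%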
bGal cs – inhibits E. coli beta-galactosidase, counter-screen for EBI2 antagonists; shares compounds with EBI2 block; purified beta-galactosidase, luminescent Galacton Star, 15 min; inhibition, % at 5 µM; 1% of 2,400 active;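 active = replicate-average signal at least 3 plate SD below neutral wells, shown as high inhibition, flagging enzyme-inhibiting false positives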;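 note: higher means stronger loss of beta-gal luminescence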
Large screens that a line does not name were inactive (follow-up assays come after a bar, where shown).

COc1ccc(OCCCC(=O)N2CCN(S(=O)(=O)c3cccc(F)c3)CC2)cc1	EBI2 block 57.7 | EBI2 antag conf inactive | EBI2 agonist inactive | bGal cs inactive
COc1ccccc1NC(=O)CCCCCN1C(=O)c2cccc([N+](=O)[O-])c2C1=O	none
Cc1cc(Oc2nc3ccccn3c(=O)c2/C=C(\C#N)C(=O)NC2CCS(=O)(=O)C2)ccc1Cl (stereo not drawn)	EBI2 block 49 | EBI2 antag conf 66 | EBI2 agonist inactive | bGal cs inactive
Cc1ccc(C(C)C)c(OCCNC(=O)c2cncc(Br)c2)c1	EBI2 block 50 | EBI2 antag conf inactive | EBI2 agonist inactive | bGal cs inactive
COc1ccc(N(CC(=O)NCCSCc2ccc(C)cc2)S(=O)(=O)c2ccccc2)cc1	EBI2 block 73.0 | EBI2 antag conf inactive | EBI2 agonist inactive | bGal cs inactive
C[C@@H](c1ccccc1)N1C[C@H](COCc2ccccc2)Oc2cc(N3CCC[C@@H]3CO)ccc2S1(=O)=O	none (no result: CCR6 antag, APJ antagonist, APJ ag)
NS(=O)(=O)c1ccc(CCNC(=O)CCNC(=O)c2ccco2)cc1	none
CC(C)CN(C(=O)CN1C(=O)NC(c2ccccc2)(c2ccccc2)C1=O)C1CCS(=O)(=O)C1 (stereo not drawn)	none
Cc1[nH]n(-c2ccccc2)c(=O)c1N=Nc1ccc(C(=O)O)cc1	none
CCOC(=O)CN(C(=O)CSc1nnc(CNc2ccc(F)cc2)o1)c1ccccc1	EBI2 block 43 | EBI2 antag conf inactive | EBI2 agonist inactive | bGal cs inactive
O=C(c1ccc(Cl)nc1)c1cccs1	none (no result: CXCR6 block, EBI2 block)
COC(=O)c1ccc(C23CC4(C2)[C@H](CN(Cc2cccnc2)[C@@H]4c2ccccc2)C3c2ccccc2)cc1 (stereo partly drawn)	none
CCCC(=O)c1ccc(N2CCN(C(=O)c3ccc(Br)cc3)CC2)c(F)c1	EBI2 block 70.7 | EBI2 antag conf inactive | EBI2 agonist inactive | bGal cs inactive
CCCc1cc(C(=O)N2CCN(c3ccccc3C)CC2)cs1	EBI2 block 63.1 | EBI2 antag conf inactive | EBI2 agonist inactive | bGal cs inactive
Cn1c(CNC(=O)c2ccc3c(c2)OCO3)nnc1SCC(=O)Nc1ccc(F)cc1	none
O=C(NC1CCCCC1)c1cccnc1Sc1ccccc1	none
CCOC(=O)C1=C(C(=O)OCC)N(CC)CCC1=O	none (no result: APJ antagonist, APJ ag)
O=C(Nc1ccc2c(c1)OCO2)C1CCN(Cc2cnn(-c3ccccc3)c2-n2cccc2)CC1	none
COc1ccc(/C=N/NC(=O)c2ccncc2)cc1CSc1nc2ccccc2s1	none
Cc1ccc(OCC(=O)N2CCN(C(=O)c3cccc(F)c3)CC2)cc1	EBI2 block 84 | EBI2 antag conf inactive | EBI2 agonist inactive | bGal cs inactive
CCC1CCC(c2nnc(-c3ccc(Br)cc3)o2)CC1 (stereo not drawn)	EBI2 block 49.8 | EBI2 antag conf inactive | EBI2 agonist inactive | bGal cs inactive
CCOC(=O)CN(C(=O)Cn1nnc(-c2ccc(OC)cc2)n1)C(C(=O)NC1CCCC1)c1ccc(F)cc1 (stereo not drawn)	EBI2 block 75 | EBI2 antag conf inactive | EBI2 agonist inactive | bGal cs inactive
O=C(c1ccc(Cl)cc1)N1CCN(CCOc2ccccc2)CC1	EBI2 block 45.6 | EBI2 antag conf inactive | EBI2 agonist inactive | bGal cs inactive
O=C(NCc1ccncc1)c1ccc(OCc2ccccc2)cc1	none (no result: APJ antagonist, APJ ag)
COc1cc(S(=O)(=O)NC2CC(C)(C)NC(C)(C)C2)c(OC)cc1Cl	none
C=C1C(=O)[C@]23C[C@H]1CC[C@H]2[C@]1(C)[C@@H](OC(C)=O)CC[C@@](C)(C(=O)OC)[C@H]1C[C@@H]3OC(C)=O	none (no result: CCR6 antag, APJ antagonist, APJ ag)
Cc1ccc(S(=O)(=O)N2CCN(S(=O)(=O)c3cccs3)CC2)cc1	none
COc1ccc(C2CC(c3ccc(Br)cc3)=NN2C(=O)CN2CCCC2)cc1 (stereo not drawn)	none
O=C(Cc1ccc(Cl)cc1)Nc1cccc(-c2nnc(-c3ccco3)o2)c1	EBI2 block 71 | EBI2 antag conf inactive | EBI2 agonist inactive | bGal cs inactive
CNC(=S)N1N=C(c2ccc(C)cc2)CC1c1ccc(Cl)cc1 (stereo not drawn)	EBI2 block 73 | EBI2 antag conf 62 | EBI2 agonist inactive | bGal cs inactive
Cc1ccc(CNC(=O)/C=C/c2ccc(S(=O)(=O)NCc3ccco3)cc2)cc1	EBI2 block 44 | EBI2 antag conf inactive | EBI2 agonist inactive | bGal cs inactive
COc1ccc(/C=C/C(=O)NC(=S)Nc2cc3oc4ccccc4c3cc2OC)cc1	EBI2 block 65 | EBI2 antag conf inactive | EBI2 agonist inactive | bGal cs inactive
O=C(Nc1nc(-c2cccs2)cs1)c1ccc(S(=O)(=O)N2CCCCC2)cc1	EBI2 block 42.0 | EBI2 antag conf inactive | EBI2 agonist inactive | bGal cs inactive
COc1ccc(NC(=S)Nc2cc(C(F)(F)F)ccc2F)cc1	EBI2 block 43 | EBI2 antag conf inactive | EBI2 agonist inactive | bGal cs inactive
O=C(NN=Cc1c[nH]c2ccccc12)NN=Cc1c[nH]c2ccccc12	EBI2 block 74.2 (no result: CCR6 antag, APJ antagonist, APJ ag) | EBI2 antag conf 62.0 | EBI2 agonist inactive | bGal cs inactive
O=[N+]([O-])c1ccccc1N/N=C/c1ccccc1	none
CN1CCCN(C(=O)CSc2ccccc2)CC1	none
COc1ccc(NC(=S)NNC(=S)Nc2cccc(C(F)(F)F)c2)cc1	none
Cn1ccc2ccc(C3=CC(=O)C[C@H](c4ccc(F)cc4)C3)cc21	EBI2 block 55.2 | EBI2 antag conf inactive | EBI2 agonist inactive | bGal cs inactive
COc1cc(OC)cc(C(=O)N2CCN(C(=O)c3cccc(F)c3)CC2)c1	none
COc1ccccc1N(CC(=O)NCCSc1ccccc1)S(=O)(=O)c1ccccc1	EBI2 block 49.8 | EBI2 antag conf inactive | EBI2 agonist inactive | bGal cs inactive
O=C(CCCc1nc2ccccc2s1)NC(c1ccccc1)c1ccccc1	EBI2 block 77.5 | EBI2 antag conf inactive | EBI2 agonist inactive | bGal cs inactive
Cc1nc(C#N)c(N/N=C/c2c(F)cccc2Cl)o1	none
Cc1ccccc1NS(=O)(=O)c1ccc(S(=O)(=O)N2CCCC2)cc1	none (no result: CCR6 antag, APJ antagonist, APJ ag)
Cc1ccc(SCCNC(=O)CN(c2ccc3c(c2)OCO3)S(C)(=O)=O)cc1	EBI2 block 70.6 | EBI2 antag conf 57.9 | EBI2 agonist inactive | bGal cs inactive
O=C(c1ccc2ccccc2c1)N1CCN(c2ccccc2)CC1	EBI2 block 82.8 | EBI2 antag conf 67.9 | EBI2 agonist inactive | bGal cs inactive
N#Cc1ccc(/C=N/NC(=S)Nc2ccc(S(=O)(=O)N3CCOCC3)cc2)cc1	EBI2 block 54 | EBI2 antag conf inactive | EBI2 agonist inactive | bGal cs inactive
